Source: PubChem BioAssay
Calls of active or inactive are those of the source.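 How the source made its calls, unless noted: active means potentiation averaged over duplicate wells exceeding buffer-only control mean by more than 3 SD; inactive means the rest.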

Tests used:
[1] = thallium flux activation in parental CHO cells, counter-screen for KCNQ1 potentiator project (AID 493006;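 active means duplicate-averaged activation above buffer control mean plus 5 SD of those controls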); conditions: parental CHO-K1 cells, FluxOR thallium flux, at 10 µM; active compounds read high
Outline: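 Assay system: Untransfected host CHO-K1 cells with FluxOR thallium dye | Probe or stimulus: Potassium/thallium depolarization pulse | Schedule: Overnight 37 °C plating, 90 min RT dye, 20 min compound | Detection: Kinetic thallium-flux fluorescence | Read-out: Max-minus-min fluorescence over baseline, percent of buffer-to-R-L3 span | Benchmarks: Low control buffer, high control R-L3 activator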

[2] = target: Potassium voltage-gated channel subfamily KQT member 1 (Homo sapiens) (UniProt P51787); test: KCNQ1 potassium channel potentiators, confirmation, FluxOR thallium flux, CHO cells, duplicates (AID 493007); conditions: KCNQ1 cell line, FluxOR thallium flux fluorescence, at 10 µM; active compounds read high, % of reference activator effect, buffer zero;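 on outcome: cells depolarized by a potassium plus thallium sulfate stimulus after compound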
Potassium voltage-gated channel subfamily KQT member 1 (Homo sapiens), sequence (P51787 whole entry, looked up): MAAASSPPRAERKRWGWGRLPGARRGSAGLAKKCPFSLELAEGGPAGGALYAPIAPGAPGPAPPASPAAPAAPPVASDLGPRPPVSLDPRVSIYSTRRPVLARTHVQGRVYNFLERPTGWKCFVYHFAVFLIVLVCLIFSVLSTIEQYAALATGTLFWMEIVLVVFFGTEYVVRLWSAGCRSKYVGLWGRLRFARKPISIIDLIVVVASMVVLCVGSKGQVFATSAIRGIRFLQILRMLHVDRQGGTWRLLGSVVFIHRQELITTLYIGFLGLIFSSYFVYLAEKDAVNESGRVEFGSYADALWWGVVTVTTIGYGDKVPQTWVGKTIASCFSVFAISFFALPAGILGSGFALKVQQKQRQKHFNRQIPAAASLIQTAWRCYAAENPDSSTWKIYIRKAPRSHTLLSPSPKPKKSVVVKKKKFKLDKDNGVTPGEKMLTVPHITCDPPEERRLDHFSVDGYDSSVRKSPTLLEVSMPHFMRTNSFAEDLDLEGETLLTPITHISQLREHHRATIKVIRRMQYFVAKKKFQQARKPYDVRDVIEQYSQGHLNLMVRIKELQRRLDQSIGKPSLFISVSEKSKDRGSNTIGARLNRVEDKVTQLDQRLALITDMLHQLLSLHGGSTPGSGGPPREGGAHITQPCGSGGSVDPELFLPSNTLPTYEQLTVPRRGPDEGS
Outline: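 Material: KCNQ1-expressing CHO cell line; Incubation: FluxOR dye loading 90 min, compound exposure 20 min, room temperature; Detection: FluxOR Tl+ flux fluorescence, 10 s baseline plus 110 s recording; Read-out: percent activation between buffer and R-L3 responses; Control set: buffer-only wells as 0% and R-L3 activator as 100%; Replication: duplicate wells per compound.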

[3] = target: Potassium voltage-gated channel subfamily KQT member 2 (Rattus norvegicus) (UniProt O88943); test: rat KCNQ2 channel potentiation, selectivity assay for KCNQ1 potentiator project, KCNQ2-CHO-K1 cells (AID 493009;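 active means mean duplicate potentiation above the buffer control mean plus 5 SD of buffer wells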;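 further: assay conditions were tuned for KCNQ1 rather than KCNQ2 modulators; signal is max minus min fluorescence divided by baseline after thallium stimulus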); conditions: FluxOR thallium flux fluorescence, at 10 µM; active compounds read high, scaled: buffer 0, activator control 100
Potassium voltage-gated channel subfamily KQT member 2 (Rattus norvegicus), sequence (O88943 whole entry, looked up): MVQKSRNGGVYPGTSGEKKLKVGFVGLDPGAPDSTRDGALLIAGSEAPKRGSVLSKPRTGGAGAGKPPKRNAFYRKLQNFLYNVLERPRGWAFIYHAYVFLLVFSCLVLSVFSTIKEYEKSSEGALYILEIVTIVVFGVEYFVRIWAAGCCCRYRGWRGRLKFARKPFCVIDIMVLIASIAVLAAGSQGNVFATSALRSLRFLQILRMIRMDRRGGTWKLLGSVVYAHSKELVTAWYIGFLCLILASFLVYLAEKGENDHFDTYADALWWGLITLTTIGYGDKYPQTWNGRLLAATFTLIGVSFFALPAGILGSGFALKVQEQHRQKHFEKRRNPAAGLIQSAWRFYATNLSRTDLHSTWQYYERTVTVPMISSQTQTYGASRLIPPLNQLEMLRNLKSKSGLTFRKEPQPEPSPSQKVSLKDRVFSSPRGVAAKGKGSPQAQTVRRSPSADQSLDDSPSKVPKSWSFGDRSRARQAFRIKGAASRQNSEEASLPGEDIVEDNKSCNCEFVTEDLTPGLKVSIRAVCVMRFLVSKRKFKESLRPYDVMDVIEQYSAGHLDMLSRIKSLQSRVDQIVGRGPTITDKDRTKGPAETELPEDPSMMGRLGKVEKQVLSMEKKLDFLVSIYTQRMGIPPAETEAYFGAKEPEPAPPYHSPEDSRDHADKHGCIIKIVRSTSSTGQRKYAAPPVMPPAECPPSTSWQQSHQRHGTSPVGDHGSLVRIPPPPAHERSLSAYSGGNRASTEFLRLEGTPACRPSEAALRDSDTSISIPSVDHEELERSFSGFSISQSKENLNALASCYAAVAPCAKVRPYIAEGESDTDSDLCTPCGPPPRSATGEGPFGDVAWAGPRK

[4] = target: Potassium voltage-gated channel subfamily KQT member 1 (Homo sapiens) (UniProt P51787); test: KCNQ1 channel current potentiators, confirmation, orthogonal assay for KCNQ1 potentiator project, IonWorks patch clamp, KCNQ1-CHO cells (AID 493184;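 active means current rise at least 3 SD above the untreated control mean in each of two repeat wells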;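 on current potentiation: percent change of the same well's current before compound addition so 0% = no change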); conditions: automated patch clamp current, at 10 µM; active compounds read high
Outline: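 assay system = KCNQ1-expressing CHO cells | medium = external bath solution at pH 7.4 | probe or stimulus = 2,000 ms depolarization, -90 to +40 mV | compound dosing = 10 µM final, single point | measured by = automated voltage clamp, amphotericin B perforated patch | measure = percent current increase versus pre-compound level | replication = duplicates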

[5] = target: Potassium voltage-gated channel subfamily E member 1 (Homo sapiens) + Potassium voltage-gated channel subfamily KQT member 1 (Homo sapiens) (UniProt P15382+P51787); test: KCNQ1/KCNE1 complex potentiators, confirmation, selectivity assay for KCNQ1 potentiator project, thallium flux, CHO-K1 KCNQ1/E1 cells (AID 493186;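 active means mean duplicate activation above the buffer control mean plus 5 SD of those controls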); conditions: FluxOR thallium flux, at 10 µM; active compounds read high
Potassium voltage-gated channel subfamily E member 1 (Homo sapiens) + Potassium voltage-gated channel subfamily KQT member 1 (Homo sapiens), sequence (P51787 whole entry, looked up): as the sequence (P51787 whole entry, looked up) above
Outline: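 Test system – CHO-K1 cells with KCNQ1/E1 · Measured by – FluxOR Tl+ flux fluorescence, kinetic read · Controls – buffer low control, R-L3 high control · Times – dye 90 min, compound 20 min, room temperature · Replication – duplicate wells per compound · Doses – one test concentration · Evaluation – fluorescence rise relative to baseline, as percent of R-L3 response above buffer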

Row | SMILES | outcome [1] | potentiation [2] | outcome [3] | outcome [4] | outcome [5] | outcome [2] | potentiation [3] | current potentiation [4] | activation [5]
1 | COc1ccc(-c2nc(=S)c3c([nH]2)Oc2ccc(C)cc2C3)cc1O | inactive | 28.5% (active) | inactive | inactive | inactive | – | – | – | –
2 | CCNc1nc(NCC)nc(C(=O)OCCO)n1 | inactive | – | inactive | inactive | inactive | inactive | – | – | –
3 | COc1ccc2c(c1)[nH]c1c(=O)n(/N=C/c3ccc(OC)c(CN4CCCC4)c3)cnc12 | inactive | – | inactive | inactive | inactive | inactive | – | – | –
4 | CC(Sc1nncs1)C(=O)NC1CCCCC1C (stereo not given) | inactive | – | inactive | inactive | inactive | inactive | – | – | –
5 | Cc1ccc(/C(O)=C/C(=O)C(=O)NNC(=O)C(O)(c2ccccc2)c2ccccc2)cc1 | inactive | – | inactive | inactive | inactive | inactive | – | – | –
6 | CC(C)Oc1cccc(C(=O)NC(=S)N2CCN(c3ccc(C(F)(F)F)cc3[N+](=O)[O-])CC2)c1 | inactive | 35.5% (active) | – | inactive | inactive | – | 144% (active) | – | –
7 | O=C(NC(=S)Nc1cc(C(F)(F)F)ccc1Cl)c1ccccc1 | inactive | – | inactive | inactive | inactive | inactive | – | – | –
8 | O=C(O)CCn1c(-c2ccccc2)cc2ccccc21 | inactive | – | inactive | inactive | inactive | inactive | – | – | –
9 | CCCOC(=O)C1=C(C)NC2=C(C(=O)CCC2)C1c1ccc(N(C)C)cc1 (stereo not given) | inactive | – | inactive | inactive | inactive | inactive | – | – | –
10 | CC(C1CC2CCC1C2)n1c(-c2ccco2)n[nH]c1=S (stereo not given) | inactive | – | inactive | inactive | inactive | inactive | – | – | –
11 | COc1ccccc1OCCCc1c(C)n[nH]c1C | inactive | – | inactive | inactive | inactive | inactive | – | – | –
12 | O=C1CCCCCN1Sc1ccccc1 | inactive | 18.5% (active) | inactive | inactive | inactive | – | – | – | –
13 | Cn1c(=O)cc(NCc2ccccc2)[nH]c1=O | inactive | – | inactive | inactive | inactive | inactive | – | – | –
14 | CCOc1cc(CN2CCOCC2)cc(C(C)=O)c1 | inactive | 23.5% (active) | inactive | inactive | inactive | – | – | – | –
15 | Cc1ccc(-n2ncc3c(=O)n(CC(=O)N4CCN(c5ccccc5F)CC4)cnc32)cc1C | inactive | – | inactive | inactive | inactive | inactive | – | – | –
16 | Cc1ccc(C(=O)OCC(=O)NCCC2=CCCCC2)s1 | inactive | – | inactive | inactive | inactive | inactive | – | – | –
17 | Cc1ccc(C)c(-n2c3nc(=O)n(C)c(=O)c-3cc3ccccc32)c1 | inactive | – | inactive | inactive | inactive | inactive | – | – | –
18 | Oc1ccc(Br)cc1C=Nc1ccc(Cl)cc1 | inactive | – | inactive | inactive | inactive | inactive | – | – | –
19 | O=C(NC(=S)Nc1ccc2c(c1)OCCO2)c1cccc2ccccc12 | inactive | – | inactive | inactive | inactive | inactive | – | – | –
20 | Cc1cc(C)c2c(n1)nn1c(NCCCN(C)C)cc(C)nc21 | inactive | – | inactive | inactive | inactive | inactive | – | – | –

Row | SMILES | outcome [1] | potentiation [2] | outcome [3] | outcome [4] | outcome [5] | outcome [2] | potentiation [3] | current potentiation [4] | activation [5]
21 | COc1ccc(OCC(=O)NC(=S)NNC(=O)COc2ccc(Br)cc2Cl)cc1 | inactive | 18.5% (active) | inactive | inactive | inactive | – | – | – | –
22 | OCCN(CCO)c1ccc(C(c2ccccc2Cl)c2ccc(N(CCO)CCO)cc2Cl)c(Cl)c1 | inactive | 34.5% (active) | inactive | inactive | inactive | – | – | – | –
23 | C/C(=N\Nc1cccc2cccnc12)c1ccc[nH]1 | inactive | 30% (active) | inactive | inactive | inactive | – | – | – | –
24 | Cc1ccc(C(=O)NC(=S)N2CCN(c3cc(C)ccc3C)CC2)cc1 | inactive | 50% (active) | inactive | inactive | inactive | – | – | – | –
25 | CCCSc1ncnc2c1oc1ccccc12 | inactive | – | inactive | inactive | inactive | inactive | – | – | –
26 | O=C(NNC(=O)c1cc(-c2ccccc2)nn1-c1ccccc1)c1ccccc1 | inactive | – | inactive | inactive | inactive | inactive | – | – | –
27 | O=C1C(Nc2ccc(O)cc2)=C/C(=N/S(=O)(=O)c2cccs2)c2ccccc21 | inactive | 17.5% (active) | inactive | inactive | inactive | – | – | – | –
28 | C=CCn1c(O)c(N=NC(=S)Nc2ccc(OC)cc2)c2ccccc21 | inactive | 33.5% (active) | inactive | inactive | inactive | – | – | – | –
29 | CCOc1cccc2sc(NC(=O)c3ccc(Br)s3)nc12 | inactive | – | inactive | inactive | inactive | inactive | – | – | –
30 | Cc1ccc(OCC(=O)NNC(=S)NC(=O)C2CCCCC2)c(C)c1 | inactive | 26.5% (active) | inactive | inactive | inactive | – | – | – | –
31 | CC(C)CNC(=S)NC(=O)c1ccc([N+](=O)[O-])cc1 | inactive | – | inactive | inactive | inactive | inactive | – | – | –
32 | Cc1ccc(C)c(Cn2c(O)c(N=NC(=S)Nc3ccccc3F)c3ccccc32)c1 | inactive | – | inactive | inactive | inactive | inactive | – | – | –
33 | CNC(=O)CC1C(=O)N(c2ccc(Cl)cc2)C(=S)N1CCc1ccc(OC)c(OC)c1 (stereo not given) | inactive | – | inactive | inactive | inactive | inactive | – | – | –
34 | O=C(COc1ccccc1Cl)NC(=S)N1CCc2ccccc21 | inactive | – | inactive | inactive | inactive | inactive | – | – | –
35 | COc1ccc(-c2nnc(NC(=O)c3ccc(S(=O)(=O)N4CCCc5ccccc54)cc3)o2)cc1 | inactive | – | inactive | inactive | inactive | inactive | – | – | –
36 | CC(=O)Nc1ccc(S(=O)(=O)Nc2nc3ccccc3nc2Nc2ccccc2)cc1 | inactive | – | inactive | inactive | inactive | inactive | – | – | –
37 | O=C(CNS(=O)(=O)c1ccc([N+](=O)[O-])cc1)N/N=C\c1ccc(O)cc1 | inactive | 24% (active) | – | inactive | inactive | – | 154% (active) | – | –
38 | Cc1cccc(C(=O)NC(=S)NNC(=O)COc2c(C)cccc2C)c1 | inactive | 29.5% (active) | – | inactive | inactive | – | 176% (active) | – | –
39 | Oc1c(N=NC(=S)Nc2ccccc2F)c2ccccc2n1Cc1cccc(Cl)c1 | inactive | – | inactive | inactive | inactive | inactive | – | – | –
40 | O=C(NC1(O)C(=O)c2ccccc2C1=O)c1ccc(C(F)(F)F)cc1 | inactive | – | – | inactive | inactive | inactive | 148% (active) | – | –

Row | SMILES | outcome [1] | potentiation [2] | outcome [3] | outcome [4] | outcome [5] | outcome [2] | potentiation [3] | current potentiation [4] | activation [5]
41 | COc1cc(OC)c(-n2cc(-c3ccc(Cl)cc3)[nH]c2=O)cc1Cl | inactive | – | inactive | inactive | inactive | inactive | – | – | –
42 | CCOC(=O)C1=C(CC)Nc2ccccc2N=C1NC(=O)CCNC(C)=O | inactive | – | inactive | inactive | inactive | inactive | – | – | –
43 | O=C(NC(=S)NCCC1=CCCCC1)c1ccccc1Br | inactive | 47% (active) | – | inactive | inactive | – | 186% (active) | – | –
44 | CN(C)CCNc1ncnc2c1sc1nc(N3CCOCC3)c3c(c12)CC(C)(C)SC3 | inactive | – | inactive | inactive | inactive | inactive | – | – | –
45 | CS(=O)(=O)N1CCc2cc(-c3csc(NC(=O)C(c4ccccc4)c4ccccc4)n3)ccc21 | inactive | – | inactive | inactive | inactive | inactive | – | – | –
46 | Cc1cccc(N2CCN(C(=O)Cn3sc4nc(C)cc(C)c4c3=O)CC2C)c1 (stereo not given) | inactive | – | inactive | inactive | inactive | inactive | – | – | –
47 | COc1ccc(C2SCC(=O)N2c2nc3ccccc3s2)cc1 (stereo not given) | inactive | – | inactive | – | inactive | inactive | – | 26.4% (active) | –
48 | O=C(NC(=S)Nc1cccc([N+](=O)[O-])c1)c1ccco1 | inactive | – | inactive | inactive | inactive | inactive | – | – | –
49 | COc1ccc(-c2csc(N(CCCN(C)C)C(=O)c3ccccc3F)n2)cc1 | inactive | – | inactive | inactive | inactive | inactive | – | – | –
50 | O=C(Nc1nnc(-c2ccccc2)o1)c1ccc(Cl)cc1 | inactive | 24% (active) | inactive | inactive | – | – | – | – | 23.9% (active)
51 | CCn1c2ccccc2c2cc(CC(N)=O)ccc21 | inactive | – | inactive | inactive | inactive | inactive | – | – | –
52 | CCn1c(CN2CCN(c3ccc(OC)cc3)CC2)nc2cc(S(=O)(=O)N(C)C)ccc21 | inactive | – | inactive | inactive | inactive | inactive | – | – | –
53 | Cn1c(O)c(N=NC(=S)Nc2ccccc2F)c2cc(S(=O)(=O)N3CCOCC3)ccc21 | inactive | – | inactive | inactive | inactive | inactive | – | – | –
54 | COc1cccc(C(=O)CC(=O)C(=O)Nc2ccc(C)cc2Cl)c1 | inactive | – | inactive | inactive | inactive | inactive | – | – | –
55 | CCCCNC(=O)CCc1c(C)nc2c(c(C)nn2-c2ccccc2)c1C | inactive | – | inactive | inactive | inactive | inactive | – | – | –
56 | CCN1CCN(c2ccc(S(=O)(=O)N3CCCC3)cn2)CC1 | inactive | – | inactive | inactive | inactive | inactive | – | – | –
57 | Cc1cccc(NC(=O)c2cccc(NC(=O)Cc3cccs3)c2)c1 | inactive | 17.5% (active) | inactive | inactive | inactive | – | – | – | –
58 | Cc1cccc(C(=O)NN2C(=O)C3C(c4ccccc4)C=CC(c4ccccc4)C3C2=O)c1 (stereo not given) | inactive | – | inactive | inactive | inactive | inactive | – | – | –
59 | CCOc1ccc(NC(=O)c2ccc(N)cc2)cc1 | inactive | – | inactive | inactive | inactive | inactive | – | – | –
60 | CCN(c1ccccc1)S(=O)(=O)c1ccc(NC(=S)NC(=O)c2ccc(Br)o2)cc1 | inactive | 76% (active) | – | inactive | inactive | – | 168% (active) | – | –
